This is an account of results in ChEMBL document CHEMBL2169874, “Design, synthesis, and pharmacological evaluation of novel hybrid compounds to treat sickle cell disease symptoms. part II: furoxan derivatives” (J Med Chem, 2012).

Activity calls are given as the source filed them. The rule behind the calls is not given here.

The test system of series [1] is Mus musculus. Nature of the series: Antinociceptive activity in Swiss albino mouse assessed as inhibition of acetic-acid induced abdominal constriction at 100 umol/kg, po administered 1 hr prior to acetic-acid challenge measured after 10 mins relative to vehicle-treated control. The series is classed as functional. Particulars: Abdomen. Put shortly: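 Mice dosed orally at 100 μmol/kg as a suspension in 5% arabic gum in saline. 0.6% acetic acid (0.1 mL/10 g) given ip 1 h later. Starting 10 min after injection, constrictions per animal counted for 20 min. Vehicle controls received an equal volume. Expressed as % inhibition vs vehicle group; mean ± SEM, 10 animals per group; Student's t test.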

A short description of series [2]: Induction of nitrite release at 10^-4 M after 1 hr by Griess method in presence of L-cysteine. The class given is physicochemical. Particulars: 100 µM.
For series [3], the system named is Mus musculus. In words: Mutagenicity in Swiss mouse assessed as micronucleated reticulocytes in peripheral blood at 50 mg/kg, po after 30 hrs by micronucleus test. The class given is toxicity, organism-based. More on the design: dose 50 mg/kg, route oral. Particulars: in vivo. Put shortly:
(§1)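 Swiss mice of both sexes (25−30 g), 10 per group, gavaged at 25, 50 or 100 mg/kg. Negative control: 1% CMC/0.2% Tween by gavage; positive control: cyclophosphamide 50 mg/kg ip. Blood collected 30 h later, slides prestained with acridine orange. 1000 reticulocytes scored per animal for micronucleated cells; mean with SD.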

The test system of series [4] is K562. Nature of the series: Upregulation of beta-soluble guanilate cyclase mRNA expression in human K562 cells at 5 and 30 uM from 24 to 96 hrs by qRT-PCR analysis relative to control. The class given is functional, cell-based. Put shortly:
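K562 cells in DMEM with 10% FBS, penicillin/streptomycin, 37 °C, 5% CO2, seeded at 1 × 10^7 cells/100 mL. Treated at 5 or 30 μM for 24, 48, 72, 96 h. β-sGC mRNA by SYBR Green qRT-PCR, normalized to β-actin and GAPDH, vs DMSO control. Mean ± SEM, n = 5; Mann−Whitney test.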

The test system of series [5] is K562. In words: Upregulation of gamma-globin mRNA expression in human K562 cells at 5 uM after 96 hrs by qRT-PCR analysis relative to control. The series is classed as functional. Put shortly:
(§2)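 K562 cells in DMEM with 10% FBS, penicillin/streptomycin, 37 °C, 5% CO2, seeded at 1 × 10^7 cells/100 mL. Treated at 5−100 μM for 24, 48, 72 or 96 h. γ-globin mRNA by SYBR Green qRT-PCR, normalized to β-actin and GAPDH, vs vehicle control (DMSO, or water for HU). Mean ± SEM, n = 5; ANOVA with Dunnett's test.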

The test system of series [6] is K562. Nature of the series: Upregulation of gamma-globin mRNA expression in human K562 cells at 5 uM after 24 hrs by qRT-PCR analysis relative to control. The series is classed as functional, cell-based. Put shortly: as §2
Series [7] has as its system Mus musculus. Nature of the series: Mutagenicity in Swiss mouse assessed as micronucleated reticulocytes in peripheral blood at 100 mg/kg, po after 30 hrs by micronucleus test. The series is classed as toxicity, organism-based. More on the design: dose 100 mg/kg, route oral. The conditions noted are these: in vivo. Put shortly: as §1
The subject of series [8] is Mus musculus. In words: Mutagenicity in Swiss mouse assessed as micronucleated reticulocytes in peripheral blood at 25 mg/kg, po after 30 hrs by micronucleus test. The class given is toxicity, organism-based. Details: dose 25 mg/kg, route oral. The conditions noted are these: in vivo. Put shortly: as §1
In series [9] the test system is K562. In words: Upregulation of gamma-globin mRNA expression in human K562 cells at 100 uM after 96 hrs by qRT-PCR analysis relative to control. The series is classed as functional. Put shortly: as §2
For series [10], the system named is K562. In words: Upregulation of gamma-globin mRNA expression in human K562 cells at 5 uM after 24 to 96 hrs by qRT-PCR analysis relative to control. The series is classed as functional, cell-based. Put shortly:
as §2

For `O=C(OCc1c(-c2ccccc2)no[n+]1[O-])c1cc(N2C(=O)c3ccccc3C2=O)ccc1O`, the inhibition entry in the series on Mus musculus [1] was “inactive”. In addition, in series [2], the Activity worked out at 10.6%.
For `O=C1c2ccccc2C(=O)N1CCOc1c(S(=O)(=O)c2ccccc2)no[n+]1[O-]`, in the series on Mus musculus [1], the inhibition in vivo at 100 µmol/kg turned out to be 43%. The Activity in the series on Mus musculus [3] worked out at 5.5; in series [2] it was 9.5%; with Mus musculus [7] it was 6.7; in the series with Mus musculus [8], 4. Further, the result in the series on K562 [4] was inactive. In the series with K562 [5], the “fold change (FC)” value is given as 2.8. The outcome with K562 [6] was Active.
As for `Cc1c(N(C)CS(=O)(=O)O)c(=O)n(-c2ccccc2)n1C`, in the series with Mus musculus [1], the inhibition result was “Active”.
Consider `O=C1c2ccccc2C(=O)N1c1ccc(S(=O)(=O)NCCOc2no[n+]([O-])c2S(=O)(=O)c2ccccc2)cc1`, for which the inhibition in vivo at 100 µmol/kg in the series on Mus musculus [1] was 36%. In series [2], the Activity is reported as 28.1%.
Consider `O=C(OCc1c(-c2ccccc2)no[n+]1[O-])c1ccccc1N1C(=O)c2ccccc2C1=O`, for which the inhibition result with Mus musculus [1] was “inactive”. The Activity in [2] is on record as 9.7%.
Consider `O=C(OCc1c(-c2ccccc2)no[n+]1[O-])c1cccc(N2C(=O)c3ccccc3C2=O)c1`, for which, in the series on Mus musculus [1], the inhibition entry is “inactive”. The Activity in series [2] was determined as 13.2%.
On to `O=[N+]([O-])O[C@H]1CO[C@H]2[C@@H]1OC[C@H]2O[N+](=O)[O-]` [ISOSORBIDE DINITRATE], for which the Activity in series [2] was found to be 11.6%.
For `O=C1c2ccccc2C(=O)N1Cc1c(-c2ccccc2)no[n+]1[O-]`, the inhibition result in the series with Mus musculus [1] was “inactive”. Moreover, the Activity in [2] turned out to be 14.8%.
For the molecule `NC(=O)NO` [HYDROXYUREA], in the series on Mus musculus [1], the inhibition result is “inactive”. Moreover, the Activity came to 15 in the series on Mus musculus [3], 33.7 with Mus musculus [7] and 9.9 in the series with Mus musculus [8]. The “fold change (FC)” value with K562 [9] is 1.77. For the same molecule, the result in the series on K562 [10] was inactive.
Consider `O=C(NCCOc1no[n+]([O-])c1S(=O)(=O)c1ccccc1)c1ccc(N2C(=O)c3ccccc3C2=O)cc1`, for which, in the series on Mus musculus [1], the inhibition result was “inactive”. In addition, the Activity in series [2] was 28.2%.
